H9c2 protect – modulators protecting cardiomyocytes from myocardial damage; H9c2 cardiomyocytes, H2O2 injury protection, ATPLite, 2 h; protection from H2O2 cell death, % at 20 µM; 360,000 tested, 0.63% active; AID 588492;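 active = compounds giving at least 50% protection of heart cells from peroxide-induced death in the single-dose screen, raw or plate-pattern-corrected value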;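 note: 0% = DMSO wells with peroxide and 100% = DMSO wells without peroxide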
JMJD2C inh – inhibitors of human GASC-1 (JMJD2C) demethylase | Q9H3R0 | GST-JMJD2C(1-420) H3K9me3 demethylation, DELFIA europium | inhibition, % at 2.35 µM | 330,000 tested, 0.069% active | AID 2099;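 active = more than half of a compound's replicate wells show inhibition beyond 50%, single wells judged on their own value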;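 note: signal counts dimethyl H3K9 product captured on neutravidin plate; 0% = median of DMSO wells and 100% = 0.3 times that DMSO median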
PP5 inh – PP5 (human) phosphatase inhibition; purified PP5c, OMFP substrate fluorescence; inhibition, % at 6.7 µM; 320,000 tested, 0.18% active;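 active = inhibition above the campaign's mean inhibition across all tested compounds plus 3 SD, cut at about 9.5% in these data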;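 note: 0% = DMSO only and 100% = 100 µM cantharidin control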
Target sequence (P53041 whole entry, looked up): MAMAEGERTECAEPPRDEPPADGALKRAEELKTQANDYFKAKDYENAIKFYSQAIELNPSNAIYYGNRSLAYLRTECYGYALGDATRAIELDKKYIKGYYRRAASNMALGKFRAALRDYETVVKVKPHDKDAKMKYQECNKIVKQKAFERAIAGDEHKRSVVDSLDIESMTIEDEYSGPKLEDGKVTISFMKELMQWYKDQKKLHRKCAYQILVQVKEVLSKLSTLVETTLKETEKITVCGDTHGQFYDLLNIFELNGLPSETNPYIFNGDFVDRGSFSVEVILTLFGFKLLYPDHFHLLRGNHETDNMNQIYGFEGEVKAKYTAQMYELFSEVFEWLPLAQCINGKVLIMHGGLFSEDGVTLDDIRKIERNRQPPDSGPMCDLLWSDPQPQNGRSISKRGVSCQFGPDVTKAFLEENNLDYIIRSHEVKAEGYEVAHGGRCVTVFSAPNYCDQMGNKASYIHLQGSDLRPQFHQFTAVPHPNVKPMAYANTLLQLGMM
T cruzi repl – blocks replication of Trypanosoma cruzi; T. cruzi beta-gal in NIH3T3, luminescence, 90 h; inhibition, % (concentration not given with the values); 300,000 tested, 1.4% active;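 active = mean inhibition across valid replicates above about 55%, limit read from the data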;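 note: signal also drops with host cell toxicity which is not excluded here; 0% = plate median of DMSO wells and 100% = zero luminescence signal; higher percent means less beta-gal luminescence so fewer parasites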
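Material: NIH/3T3 host cells with β-galactosidase reporter T. cruzi; Input: 5,000 host fibroblasts per well; Medium: DMEM, 2% fetal bovine serum; Compound: 50 nL DMSO compound solution per well; Schedule: 3 h host attachment, then at least 90 h co-culture; Detection: luminescent β-galactosidase signal after 60 min lysis.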
p-CIP stab down – p/CIP protein destabilization; decrease of EGFP signal, % at 10 µM; AID 1984; 290,000 tested, 0.01% active; Q05BA5; F442A p/CIP-EGFP cells, EGFP fluorescence, 16 h;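 active = EGFP signal decrease of at least 30% at 10 µM or well 3 SD below plate mean, unless failing retest; inactive = the rest, including hits failing retest or dose response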
CTSL1 counter – blocks F. hepatica cathepsin L1 in PFM18AAP counter-screen; recombinant F. hepatica cathepsin L1, Z-Leu-Arg-MCA fluorescence; inhibition, % at 5.96 µM; 300,000 tested, 0.49% active; AID 1906;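 active = inhibition above the mean of all tested compounds plus 3 SD, set per screening campaign, cut at about 17% in these data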;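 note: 0% = plate median of test compound wells and 100% = 1 µM Z-Phe-Ala-diazomethylketone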
An asterisk follows results filed as active; ? = inconclusive; · = not tested or not shown. Most compounds without a hit are left out; they make up all but 2.4% or so of the library.

SMILES	H9c2 protect	JMJD2C inh	PP5 inh	T cruzi repl	p-CIP stab down	CTSL1 counter
CC1(C)Cc2c(C#N)c(SCCOc3ccccc3)nc(N3CCOCC3)c2CO1	23	2	0	69*	-8	1
Cc1c(-c2nc(N)nc(Nc3ccc(F)cc3)n2)oc2ccccc12	8	-1	1	62*	2	3
Cc1cc2c3c(c1)C1(C(=O)N3C(C)(C)CC2C)C(C#N)=C(N)Oc2cc(O)ccc21 (configuration not stated)	-12	-6	7	66*	-12	0
COCCN(C(=O)C1CCN(C(=O)c2ccccc2C)CC1)c1c(N)n(CC(C)C)c(=O)[nH]c1=O	4	2	-1	·	·	·
COc1ccc(OC)c(-c2nc(C(=O)NC3CCN(Cc4ccccc4)CC3)cc3c2[nH]c2ccccc23)c1	-3	?	3	42	-7	3
CC1N(C)c2cc(NC(=O)c3cccs3)c(P(=O)(Nc3ccc([N+](=O)[O-])cc3)N3CCOCC3)cc2C1(C)C (configuration not stated)	-8	-1	4	64*	-8	-3
CCCCC(=O)NC(c1ccccc1)c1ccc2cccnc2c1O (configuration not stated)	42	-4	2	57*	4	1
O=C(NN1C(=O)/C(=C/c2ccc(O)c(O)c2)SC1=S)c1ccccc1	65*	-31	4	-22	-181	34*
Cc1cc(=O)[nH]c(N=N/C(=N/Nc2ccccc2C)c2ccccc2)n1	60*	8	3	40	0	3
CN(C)c1cc[n+](CC(=O)c2ccc(-c3ccccc3)cc2)cc1	-7	2	-2	56*	-19	-1
CCCCN(C(=O)C1CC(=O)N(c2ccc(C)cc2)C1)c1c(N)n(CCC)c(=O)[nH]c1=O (configuration not stated)	1	·	·	·	·	·
COC(=O)c1c(NC(=O)CCl)sc(C(=O)N2CCOCC2)c1C	-2	-2	1	11	-4	35*
CCCCCCn1c(=O)n2n(c1=O)[C@@H]1CN(S(=O)(=O)c3ccc(C)cc3)C[C@]1(O)[C@@H](OC(=O)NCC1CCCCC1)C2	0	·	·	·	·	·
C=C(C(=O)c1ccccc1)C(C(=C)C(=O)c1ccccc1)c1ccc(OC)cc1	-11	2	1	55*	-20	-3
CCC(CNc1cc(OC)cc2cccnc12)NC1CCCCC1 (configuration not stated)	-16	-1	8	41	-3	86*
COc1ccccc1/C=C/C(=O)NCC(=O)N/N=C/c1cc(Br)ccc1OC	98*	-3	4	28	-26	0
O=C(NCc1ccco1)c1ccc(-c2ccc3nccn3c2)cc1	3	·	·	·	·	·
COc1cc(C(=O)NNC(=O)c2ccc(F)cc2)ccc1OCC(=O)N1CCOCC1	2	0	-2	·	·	·
Cc1cccc(C(=O)OC2CCN(C)CC2)c1	-1	2	2	53	-2	2
CC1C(=O)C(C)C(c2ccc([N+](=O)[O-])cc2)NC1c1ccc([N+](=O)[O-])cc1 (configuration not stated)	-1	8	2	67*	1	-1
O=C(Nc1nnc(-c2cccs2)o1)c1cccc(Oc2ccccc2)c1	53*	7	-1	·	-13	4
CC(OC(=O)c1cc(-c2cccnc2)nc2ccccc12)C(=O)Nc1ccc2ccccc2c1 (configuration not stated)	67*	-19	2	3	-8	-30
O=c1c2ccccc2ncn1CCOCCOc1ccc([N+](=O)[O-])cc1	8	5	-1	0	-16	-10
COc1ccc(N(C(=O)c2cccnc2)S(=O)(=O)c2cccs2)cc1	54*	-5	-1	-9	-5	0
CC(=O)[C@@]1(O)C(C)CC2C3C=C(C)C4=Cc5c(cnn5-c5ccccc5)C[C@]4(C)C3C(O)C[C@@]21C (some centres not stated)	-9	7	6	64*	-3	-1
SMILES	H9c2 protect	JMJD2C inh	PP5 inh	T cruzi repl	p-CIP stab down	CTSL1 counter
COc1cccc(Nc2nc(N)c([N+](=O)[O-])c(N3CCOCC3)n2)c1	18	-33	-1	13	-4	2
COc1ccc(CCNC(=O)CCNC(=O)c2ccc([N+](=O)[O-])cc2)cc1	-2	-3	2	0	2	1
COc1cc(N)c(Cc2nccc3cc(OC)c(OC)cc23)cc1OC	-10	-4	3	40	-30	0
S=c1nc2c(n[nH]1)c1ccccc1n2CCc1ccccc1	8	-2	0	66*	5	5
CC(C)(C)c1ccc(OCC(=O)Nc2ccc3c4c(cccc24)C(=O)NC3=O)cc1	60*	-10	·	7	-158	·
CCN1CCN(c2ccc(S(=O)(=O)N3CCCCC3)cc2NC(=O)c2ccc(F)cc2)CC1	4	3	0	38	-3	-5
CCOc1ccc(NC(=O)COn2nnc3ccc(S(=O)(=O)N4CCOCC4)cc32)cc1	-7	14	0	29	-1	3
Cc1ccc(NC(=S)N/N=C/c2ccc([N+](=O)[O-])s2)cc1	6	-3	1	63*	-14	4
CC(=O)Nc1ccc(NC2=Nc3ccccc3N3C2=Nc2c(c(C)nn2-c2ccccc2)C3c2ccccc2)cc1 (configuration not stated)	-20	-1	0	10	-21	-2
O=C(c1cc2ccccc2oc1=O)N(Cc1ccccc1F)C1CCS(=O)(=O)C1 (configuration not stated)	-3	-9	-1	-13	-5	2
CCN(CC)S(=O)(=O)c1cccc(NC(=O)COC(=O)CNC(=O)c2cccc(F)c2)c1	0	-22	-1	-37	-15	18*
O=C(CNC(=O)c1ccccc1)OCC(=O)N1N=C(c2ccc(Cl)cc2)CC1c1ccco1 (configuration not stated)	0	3	1	-13	-6	20*
O=C(Nc1cccc(S(=O)(=O)Nc2ccc(Cl)cc2)c1)c1cc2c(s1)CCCC2	-7	9	4	65*	-23	1
O=C1c2ccc3c4c(ccc(c24)C(=O)N1CCCCO)C(=O)N(CCCCO)C3=O	-13	7	·	68*	7	·
COc1ccc(NS(=O)(=O)c2cc(NC(=O)Cc3n[nH]c(=O)c4ccccc34)ccc2OC)cc1	70*	·	·	·	·	·
Cc1ccc(-n2c(=O)[nH]c3ncccc3c2=O)cc1	1	21	1	-4	1	5
Cc1ccc(S(=O)(=O)NC(=O)C2(C)CCN2C(=O)C2CCCCC2)nc1 (configuration not stated)	1	·	·	·	·	·
OCCNC1=NCCN1	-3	5	1	-24	-7	-2
C=CCc1cc(Cl)ccc1OCCNCCN1CCOCC1	-1	-25	0	73*	-10	-6
O=C(Nc1ccccc1OC(=O)c1ccccc1)c1ccccc1	2	·	·	·	·	·
Cc1cc(C)c2ccc(NN)nc2c1O	79*	9	2	16	-6	0
O=C1C(N2CCOCC2)=Cc2cccc3cccc1c23	13	·	·	·	·	·
